Results collected from several papers.
Protocols differ between the studies behind these lines.

| Structure (SMILES) | test | test system | setting | endpoint | result |
| --- | --- | --- | --- | --- | --- |
| C#Cc1nc(C(=O)N2CCC(NC(=O)c3cnc(-c4ccccc4)s3)(c3nc4ccccc4n3C)CC2)cs1 | metabolic stability | mouse, liver microsomes | – | half-life | ~20 min |
| CN1CCC[C@H]1c1cccnc1 | – | rat, plasma | intravenous, 0.1 mg/kg | half-life | 68 min |
| Cl.Cn1c(=O)n(CCCCN2CCC3(CC2)OCc2ccccc23)c2ccccc21 | – | male Sprague-Dawley rat, plasma | intravenous, 10 mg/kg | half-life | 216 min |
| CC(C)CC(=O)OC[C@H]1O[C@@](C#N)(c2ccc3c(N)ncnn23)[C@H](O)[C@@H]1O | metabolic stability | mouse, hepatocytes | 5 µM | half-life | < 4.36 min |
| CC(=O)c1c(C)c2cnc(Nc3ccc(C4CCN(CCS(C)(=O)=O)CC4)cn3)nc2n(C2CCCC2)c1=O | metabolic stability | mouse, liver microsomes | – | half-life | 72.2 min |
| Cc1[nH]c(C)c(S(=O)(=O)Nc2ccc(S(F)(F)(F)(F)F)cc2)c1C(=O)N1CCC(F)(F)C1 | metabolic stability | mouse, liver microsomes | – | half-life | 20 min |
| Cc1ccc2cc(N3CCC4(O)C(=O)c5cc(C)c(C)cc5N=C34)ccc2n1 (stereo not shown) | – | rat, plasma | intravenous, 2 mg/kg | half-life | 186 min |
| Cc1[nH]c(C)c(S(=O)(=O)Nc2ccc(S(=O)(=O)F)c(Cl)c2)c1C(=O)N1CCC(F)(F)C1 | metabolic stability | mouse, liver microsomes | – | half-life | 32 min |
| CC[C@H](C)CCCCC(=O)N[C@@H](CCN)C(=O)N[C@H](C(=O)N[C@@H](CCN)C(=O)N[C@H]1CCNC(=O)[C@H]([C@@H](C)O)NC(=O)[C@H](CCN)NC(=O)[C@H](CCN)NC(=O)[C@H](CC(C)C)NC(=O)[C@@H](CC(C)C)NC(=O)[C@H](CCN)NC1=O)[C@@H](C)O | – | male Sprague-Dawley rat, plasma | intravenous, 5 mg/kg | C0 | 15400 ng/mL |
| O=c1c2cc(Cl)c(CO)cc2[nH]c(=S)n1Cc1cncnc1 | metabolic stability | mouse, liver microsomes | 1 µM, pH 7.4 | half-life | 57.9 min |
